Test results as given in ChEMBL document CHEMBL4414651, “Discovery and Optimization of Salicylic Acid-Derived Sulfonamide Inhibitors of the WD Repeat-Containing Protein 5-MYC Protein-Protein Interaction” (J Med Chem, 2019).
The source made the active and inactive calls. The calls are words filed in the database; no cut-off is given here.

How the values were obtained:
[1] = biological target: T1, WD repeat-containing protein 5 (Homo sapiens, UniProt P61964); assay: Binding affinity to WDR5 (unknown origin) assessed as inhibition of WDR5-MLL1 protein-protein interaction by TR-FRET assay
[2] = biological target: T1, WD repeat-containing protein 5
[3] = biological target: T1, WD repeat-containing protein 5; assay: Binding affinity to N-terminal FLAG-tagged human full-length WDR5 […] assessed as change in melting temperature at 10 uM by differential scanning fluorimetry
How it was run: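 Thermal shift (differential scanning fluorimetry) on WDR5, with compounds at 10 μM. Samples were run in triplicate, and ΔTm is the average melting-temperature shift read by fluorescence.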

[4] = biological target: T1, WD repeat-containing protein 5; assay: Binding affinity to N-terminal FLAG-tagged human full-length WDR5 expressed in HEK293T cells harboring human C-terminal HA-tagged c-MYC assessed as disruption of WDR5-RBBP5 protein-protein interaction at 50 uM by SDS-PAGE based immunoblot assay; assay type: cell-based
How it was run: (§1)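 HEK293 cells expressing FLAG-WDR5 and c-MYC-HA were kept in DMEM with 10% FBS, hygromycin B 50 μg/mL and puromycin 100 ng/mL. Lysates in Tris pH 8.0/NaCl/EDTA/1% Triton buffer were treated with compound at 50 μM or 6.25–50 μM. α-FLAG magnetic M2 beads, 2 h at 4 °C, then SDS-PAGE and α-RBBP5 immunoblot. Quantified against vehicle; at least two independent repeats.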

[5] = biological target: T1, WD repeat-containing protein 5; assay: Binding affinity to N-terminal FLAG-tagged human full-length WDR5 expressed in HEK293T cells harboring human C-terminal HA-tagged c-MYC assessed as disruption of WDR5-c-MYC protein-protein interaction at 50 uM by SDS-PAGE based immunoblot assay; assay type: cell-based
[6] = Solubility of the compound; assay type: physicochemical
How it was run: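 Kinetic solubility, measured by an outside contract lab using a standard commercial assay format.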

[7] = Apparent permeability from apical to basolateral side in MDCK cells; assay type: ADME, cell-based, Canis lupus familiaris; settings: dog
[8] = biological target: T1, WD repeat-containing protein 5; assay: Binding affinity to N-terminal FLAG-tagged human full-length WDR5 expressed in HEK293T cells harboring human C-terminal HA-tagged c-MYC assessed as disruption of WDR5-c-MYC protein-protein interaction by SDS-PAGE based immunoblot assay; assay type: cell-based
[9] = biological target: T1, WD repeat-containing protein 5; assay: Binding affinity to N-terminal FLAG-tagged human full-length WDR5 expressed in HEK293T cells harboring human C-terminal HA-tagged c-MYC assessed as disruption of WDR5-RBBP5 protein-protein interaction by SDS-PAGE based immunoblot assay; assay type: cell-based; how it was run: as §1
[10] = Protein binding in plasma (unknown origin) assessed as unbound fraction; assay type: ADME, cell-free
[11] = organism: Homo sapiens; assay: Inhibition of human MLL1/WDR5/RBBP5/ASH2L/DPY30 complex assessed as reduction in histone methyl-transferase activity using H3-peptide as substrate
[12] = Apparent permeability from basolateral to apical side in MDCK cells; assay type: ADME, cell-based, Canis lupus familiaris; settings: dog

Row | SMILES | inhibition [1] | Kd [2] | ΔTm [3] | Activity [4] | Activity [5] | solubility [6] | Papp [7] | Activity [8] | Activity [9] | Fu [10] | inhibition [11] | Papp [12]
1 | CNC(=O)c1cc(C2(C#N)CCCCC2)cc(NS(=O)(=O)c2cc(Br)ccc2O)c1O | inactive | 779 nM | – | – | – | – | – | – | – | – | – | –
2 | N#CC1(c2cc(NS(=O)(=O)c3cc(Br)ccc3O)c(O)c(C(=O)O)c2)CCC1 | – | 67 nM | 3.9 °C | Active | Active | – | – | – | – | – | – | –
3 | N#CC1(c2cc(NS(=O)(=O)c3cc(Br)ccc3O)cc(C(=O)O)c2)CCC1 | inactive | 229 nM | – | – | – | – | – | – | – | – | – | –
4 | N#CC1(c2cc(NS(=O)(=O)c3cc(Br)cc(Cl)c3O)c(O)c(C(=O)O)c2)CCC1 | inactive | 30 nM | 6.68 °C | Active | Active | > 100 µM | 0.33 ×10⁻⁶ cm/s | Dose-dependent effect | Dose-dependent effect | < 0.0003% | Active | –
5 | N#CC1(c2cc(NS(=O)(=O)c3cc(Br)cc(Cl)c3O)c(O)c(C(=O)O)c2)CCCCC1 | – | 38 nM | 6.38 °C | Active | Active | – | – | – | – | – | – | –
6 | O=C(O)c1cc(S(F)(F)(F)(F)F)cc(NS(=O)(=O)c2cc(Br)ccc2O)c1O | inactive | 47 nM | – | – | – | – | – | – | – | – | – | –
7 | O=C(O)c1cc(OC(F)(F)F)cc(NS(=O)(=O)c2cc(Br)cc(Cl)c2O)c1O | inactive | 51 nM | – | – | – | – | – | – | – | – | – | –
8 | N#CC1(c2ccc(O)c(NS(=O)(=O)c3cc(Br)ccc3O)c2)CCC1 | – | 289 nM | 2.63 °C | – | – | > 100 µM | 27.8 ×10⁻⁶ cm/s | – | – | < 0.0005% | Active | –
9 | O=C(O)c1cc(NS(=O)(=O)c2cc(Br)cc(Cl)c2O)cc(S(F)(F)(F)(F)F)c1 | inactive | 29 nM | – | – | – | – | – | – | – | – | Active | –
10 | CNC(=O)c1cc(Cl)cc(NS(=O)(=O)c2cc(Br)ccc2O)c1O | – | 746 nM | – | Active | Active | > 100 µM | 16.7 ×10⁻⁶ cm/s | – | – | < 0.0004% | Active | 14.1 ×10⁻⁶ cm/s
11 | CNC(=O)c1c(O)c(NS(=O)(=O)c2cc(Br)ccc2O)cc(C2CC2)c1F | – | 1420 nM | – | – | – | > 100 µM | 12.9 ×10⁻⁶ cm/s | – | – | < 0.0002% | Active | 3.4 ×10⁻⁶ cm/s
12 | O=C(O)c1cc(C2CC2)cc(NS(=O)(=O)c2cc(Br)ccc2O)c1O | inactive | 184 nM | – | Active | Active | – | – | – | – | – | – | –
13 | CNC(=O)c1cc(C2(C#N)CCC2)cc(NS(=O)(=O)c2cc(Br)cc(Cl)c2O)c1O | – | 69 nM | 5.53 °C | Active | Active | > 100 µM | 14 ×10⁻⁶ cm/s | Dose-dependent effect | Dose-dependent effect | < 0.0006% | Active | –
14 | N#CC1(c2ccc(O)c(NS(=O)(=O)c3cc(Br)ccc3O)c2)CC1 | inactive | 852 nM | – | – | – | – | – | – | – | – | – | –
